We go through three compounds from ChEMBL document CHEMBL4316617, “Inhibition of the FAD containing ER oxidoreductin 1 (Ero1) protein by EN-460 as a strategy for treatment of multiple myeloma” (Bioorg Med Chem, 2019).

Activity calls are given as the source filed them. The calls are words filed in the database; no cut-off is given here.

The subject of data set [1] is U-266. The experiment in a line: Induction of endoplasmic reticulum stress in human U266 cells assessed as increase in ATF4 level measured after 2 to 8 hrs by Western blot analysis. In kind it is functional, cell-based. In outline:
(§1)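 U266 cells treated with compound or DMSO for 2, 4 and 8 h. Lysates resolved on 8–10% SDS-PAGE and transferred to PVDF. Blocked in 5% milk/TBST, probed overnight at 4 °C for p-eIF2α, ATF4 and ATF6 (this antibody detects full-length ATF6 only), with β-actin as loading control. Chemiluminescent detection; n = 3.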
On the technique in general: A western blot detects proteins with antibodies after separation by electrophoresis.

Data set [2] concerns T1, ERO1-like protein alpha (Homo sapiens), Q96HE7 [C104A,C131A,C166A].
T1 sequence (whole entry): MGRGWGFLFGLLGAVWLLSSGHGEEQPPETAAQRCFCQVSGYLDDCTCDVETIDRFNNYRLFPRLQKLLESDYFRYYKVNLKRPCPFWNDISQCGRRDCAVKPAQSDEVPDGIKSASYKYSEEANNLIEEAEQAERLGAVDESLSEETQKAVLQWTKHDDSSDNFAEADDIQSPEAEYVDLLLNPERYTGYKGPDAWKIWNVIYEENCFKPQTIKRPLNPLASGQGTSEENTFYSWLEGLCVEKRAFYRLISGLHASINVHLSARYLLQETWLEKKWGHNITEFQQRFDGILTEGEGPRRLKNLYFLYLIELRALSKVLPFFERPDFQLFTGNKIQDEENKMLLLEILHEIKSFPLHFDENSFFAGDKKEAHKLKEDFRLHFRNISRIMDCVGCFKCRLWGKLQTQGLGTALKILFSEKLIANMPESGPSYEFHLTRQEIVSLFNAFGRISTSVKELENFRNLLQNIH
Kind of data set: Binding affinity to recombinant human Ero1Lalpha C104A/C131A/C166A triple mutant (22 to 468 residues) expressed in Escherichia coli BL21(DE3)-RIL assessed as melting temperature at 20 uM by SYPRO orange protein gel staining based differential scanning fluorimetry (reference value: 53.15 +/- 0.15 degreeC). (In general: Differential scanning fluorimetry follows unfolding on heating by fluorescence.)

Data set [3] deals with T2, ERO1-like protein alpha (Homo sapiens, UniProt Q96HE7, C104A/C131A/C166A). Kind of data set: (§2) Inhibition of recombinant human Ero1Lalpha C104A/C131A/C166A triple mutant (22 to 468 residues) expressed in Escherichia coli BL21(DE3)-RIL measured after 30 mins by Amplex red dye based fluorescence assay.
The test system of data set [4] is T1, ERO1-like protein alpha (Homo sapiens), Q96HE7 [C104A,C131A,C166A]. Described as §2.
Data set [5] concerns U-266. Kind of data set: Induction of endoplasmic reticulum stress in human U266 cells assessed as reduction in full length ATF6 measured after 2 to 8 hrs by Western blot analysis. In kind it is functional, cell-based. In outline: as §1
Data set [6] in a line: Solubility of the compound at >200 uM. In kind it is physicochemical.
The subject of data set [7] is U-266. Kind of data set: Induction of apoptosis in human U266 cells at 12.5 to 50 uM measured after 18 hrs by Annexin V-FITC/propidium iodide staining based flow cytometry. In kind it is functional, cell-based. In outline: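 U266 cells treated with compound or DMSO vehicle for 18 h, washed in ice-cold PBS, then stained with Annexin V-FITC/PI in binding buffer for 15 min at 37 °C in the dark. At least 10,000 cells analysed by flow cytometry. Mean ± SD, n = 3 independent experiments.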
A general note: Flow cytometry measures light scatter and fluorescence of single cells or particles in a stream.

For the next data set, the system named is PBMC. The experiment in a line: Cytotoxicity against PBMC (unknown origin) assessed as cell death. In kind it is cell-based.
The subject of a further data set is MM1.S. Kind of data set: Cytotoxicity against human MM1S cells assessed as reduction in cell viability measured after 72 hrs by MTT assay. In kind it is functional, cell-based. In outline:
(§3)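 MM cell lines exposed to compound for 72 h. MTT (50 μl of 2 mg/ml) added for 4 h, formazan dissolved in DMSO, absorbance read at 570 nm. IC50 calculated; mean ± SD of 3 independent experiments.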

Data set [8] relates to T1, ERO1-like protein alpha (Homo sapiens), Q96HE7 [C104A,C131A,C166A]. Kind of data set: Competitive inhibition of recombinant human Ero1Lalpha C104A/C131A/C166A triple mutant (22 to 468 residues) expressed in Escherichia coli BL21(DE3)-RIL using varying levels of human PDI as substrate by Lineweaver-burk plot analysis.
In data set [9] the target is Protein disulfide-isomerase (Homo sapiens) (UniProt P07237). Kind of data set: Binding affinity to recombinant human His-tagged PDI (18 to 479 residues) expressed in Escherichia coli assessed as melting temperature at 20 uM by SYPRO orange protein gel staining based differential scanning fluorimetry (reference value: 58.86 +/- 0.12 degreeC).
Chain of Protein disulfide-isomerase (Homo sapiens) (P07237 18-508 limits assumed): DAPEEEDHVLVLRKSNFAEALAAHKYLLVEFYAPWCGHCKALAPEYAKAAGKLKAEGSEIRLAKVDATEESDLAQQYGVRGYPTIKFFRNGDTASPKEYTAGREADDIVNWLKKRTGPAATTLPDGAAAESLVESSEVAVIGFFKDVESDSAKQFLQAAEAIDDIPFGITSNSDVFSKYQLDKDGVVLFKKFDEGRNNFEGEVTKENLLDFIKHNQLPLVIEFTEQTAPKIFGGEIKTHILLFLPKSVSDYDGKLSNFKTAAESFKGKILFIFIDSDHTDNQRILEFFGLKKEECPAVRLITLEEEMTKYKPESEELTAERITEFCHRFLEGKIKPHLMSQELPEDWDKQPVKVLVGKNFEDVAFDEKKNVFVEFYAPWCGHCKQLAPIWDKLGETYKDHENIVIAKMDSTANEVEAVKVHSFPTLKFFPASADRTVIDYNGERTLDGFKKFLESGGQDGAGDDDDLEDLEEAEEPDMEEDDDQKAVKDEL
Data set [10] has as its target T3, Amine oxidase [flavin-containing] A (Homo sapiens, UniProt P21397).
T3 sequence (P21397 whole entry): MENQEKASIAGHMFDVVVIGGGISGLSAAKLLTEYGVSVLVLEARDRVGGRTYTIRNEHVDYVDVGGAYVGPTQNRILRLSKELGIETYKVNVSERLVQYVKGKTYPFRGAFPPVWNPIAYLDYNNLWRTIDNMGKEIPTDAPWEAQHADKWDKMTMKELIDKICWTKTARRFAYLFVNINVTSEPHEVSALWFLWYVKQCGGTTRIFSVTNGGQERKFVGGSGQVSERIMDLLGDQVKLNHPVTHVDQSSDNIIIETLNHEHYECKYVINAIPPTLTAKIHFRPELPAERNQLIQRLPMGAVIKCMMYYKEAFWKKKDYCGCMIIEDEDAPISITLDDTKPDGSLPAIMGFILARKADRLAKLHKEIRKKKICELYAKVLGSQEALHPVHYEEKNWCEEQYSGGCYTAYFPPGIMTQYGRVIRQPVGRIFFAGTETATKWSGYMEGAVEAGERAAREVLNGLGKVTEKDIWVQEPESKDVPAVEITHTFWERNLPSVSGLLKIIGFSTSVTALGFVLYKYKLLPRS
Kind of data set: Inhibition of MAOA (unknown origin) using kynuramine as substrate. In outline: (§4)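 Purchased MAO-A or MAO-B activity measured as kynuramine metabolism, with fluorescence read at Ex 310/Em 380 nm. IC50 fitted, N = 2.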

Data set [11] deals with T2, ERO1-like protein alpha. The experiment in a line: Inhibition of recombinant human Ero1Lalpha C104A/C131A/C166A triple mutant (22 to 468 residues) expressed in Escherichia coli BL21(DE3)-RIL using human PDI as substrate measured after 30 mins by Amplex red dye based fluorescence assay.
Data set [12] has as its target T4, Amine oxidase [flavin-containing] B (Homo sapiens, UniProt P27338).
T4 sequence (P27338 whole entry): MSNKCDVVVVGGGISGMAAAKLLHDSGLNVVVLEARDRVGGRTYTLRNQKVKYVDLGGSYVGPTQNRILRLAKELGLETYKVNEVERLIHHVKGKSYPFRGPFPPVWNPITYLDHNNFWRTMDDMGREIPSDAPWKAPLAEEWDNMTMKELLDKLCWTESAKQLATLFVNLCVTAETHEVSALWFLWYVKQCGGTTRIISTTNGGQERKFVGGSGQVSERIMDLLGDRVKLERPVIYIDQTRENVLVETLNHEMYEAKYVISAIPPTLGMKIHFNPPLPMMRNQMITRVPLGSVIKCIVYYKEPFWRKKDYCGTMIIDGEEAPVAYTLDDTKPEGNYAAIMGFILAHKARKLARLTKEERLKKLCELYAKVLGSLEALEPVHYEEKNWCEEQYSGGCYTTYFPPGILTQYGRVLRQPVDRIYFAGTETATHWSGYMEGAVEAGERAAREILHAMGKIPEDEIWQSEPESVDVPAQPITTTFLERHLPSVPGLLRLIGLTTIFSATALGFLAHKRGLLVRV
Kind of data set: Inhibition of MAOB (unknown origin) using kynuramine as substrate. In outline:
as §4

The target of data set [13] is Lysine-specific histone demethylase 1A (Homo sapiens, UniProt O60341). Kind of data set: Inhibition of recombinant human LSD1 using ARTK(diMethyl)QTARKSTGGKAPRKQLAPRKQLA as substrate measured after 30 mins by ADHP/horseradish peroxidase coupled fluorescence assay. In outline: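 LSD-1 activity measured with a commercial kit following the manufacturer's instructions. IC50 fitted, N = 2.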

In data set [14] the test system is U-266. Kind of data set: Cytotoxicity against human U266 cells assessed as reduction in cell viability measured after 72 hrs by MTT assay. In kind it is functional, cell-based. The settings on record: U-266, 72 h. In outline:
as §3

The subject of data set [15] is U-266. The experiment in a line: Induction of endoplasmic reticulum stress in human U266 cells assessed as increase in eIF2alpha phosphorylation measured after 2 to 8 hrs by Western blot analysis. In kind it is functional, cell-based. In outline:
as §1

Data set [16] can be described thus: Solubility of the compound in pH 7.4 phosphate buffered saline. In kind it is physicochemical. The settings on record: buffer.

For orientation: IC50 means the point on the concentration scale where inhibition reaches its midpoint. On to `O=C(O)c1cc(N2N=C(C(F)(F)F)/C(=C/c3ccc(-c4ccccc4)o3)C2=O)ccc1Cl`, for which the result with U-266 [1], in the data set on U-266 [5], with U-266 [7] and in the data set on U-266 [15] was Active. In addition, the Tm in data set [2] was 55.9 °C; in data set [9], 59.2 °C. For the same compound, the IC50 on ERO1-like protein alpha [3] turned out to be 12.7 µM; in the data set with MM1.S, 14.7 µM; in data set [10], 7.91 µM; on ERO1-like protein alpha [11], 22.1 µM; in data set [12] it was 30.6 µM; in data set [13], 4.16 µM. Further, the concentration for half-maximal inhibition (IC50) in the data set on U-266 [14] was determined as 10.1 µM. The inhibition result in [4] is “Dose-dependent effect”. Moreover, in data set [6], the solubility entry is given as “Insoluble”. In addition, in the data set with PBMC, the Activity result is reported as “Toxic”. For the same compound, in data set [8], the inhibition result is “Active”.

Regarding `[N-]=[N+]=Nc1cccc(-c2ccc(/C=C3/C(=O)N(c4ccc(Cl)c(C(=O)O)c4)N=C3C(F)(F)F)o2)c1`, the Tm turned out to be 59.8 °C in [2] and 57.7 °C in data set [9]. Moreover, the IC50 on ERO1-like protein alpha [3] stood at 12.2 µM; in the data set on MM1.S, 18.8 µM; in the data set on U-266 [14] it was 14.7 µM. Besides, the inhibition result in data set [4] is “Dose-dependent effect”. Also, the solubility result in data set [6] is on record as “Insoluble”.

For `[N-]=[N+]=Nc1ccc(-c2ccc(/C=C3/C(=O)N(c4ccc(Cl)c(C(=O)O)c4)N=C3C(F)(F)F)o2)cc1`, the solubility entry in [16] is “Insoluble”. Also, the IC50 in the data set on MM1.S is 17.3 µM; in the data set with U-266 [14] it was 7.03 µM.
